Consider 22 molecules from ChEMBL document CHEMBL1154753, “N-sulfonylanthranilic acid derivatives as allosteric inhibitors of dengue viral RNA-dependent RNA polymerase” (J Med Chem, 2009).

Structures are written as SMILES. The source made the active and inactive calls. The calls are words filed in the database; no cut-off is given here.

The term IC50 denotes the midpoint of a concentration-inhibition curve.

Experiment [1] is described as follows: Inhibition of Dengue virus recombinant […] RNA dependent RNA polymerase using […] by SPA. The method in brief: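 Purified recombinant dengue 2 NS5 polymerase at 50 nM, preincubated 1 h at room temperature with compound over a range of concentrations and annealed poly(C)/biotin-oligo G template. Buffer: 50 mM Tris-HCl pH 7.0, 10 mM KCl, 2 mM MgCl2, 2 mM MnCl2, 1 mM β-mercaptoethanol, 0.05% CHAPS. Stopped with EDTA and streptavidin SPA beads, then scintillation counting. Duplicates, average of at least two experiments.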

The target of experiment [2] is T1, DNA polymerase alpha catalytic subunit (Homo sapiens, UniProt P09884).
T1 sequence (P09884 whole entry): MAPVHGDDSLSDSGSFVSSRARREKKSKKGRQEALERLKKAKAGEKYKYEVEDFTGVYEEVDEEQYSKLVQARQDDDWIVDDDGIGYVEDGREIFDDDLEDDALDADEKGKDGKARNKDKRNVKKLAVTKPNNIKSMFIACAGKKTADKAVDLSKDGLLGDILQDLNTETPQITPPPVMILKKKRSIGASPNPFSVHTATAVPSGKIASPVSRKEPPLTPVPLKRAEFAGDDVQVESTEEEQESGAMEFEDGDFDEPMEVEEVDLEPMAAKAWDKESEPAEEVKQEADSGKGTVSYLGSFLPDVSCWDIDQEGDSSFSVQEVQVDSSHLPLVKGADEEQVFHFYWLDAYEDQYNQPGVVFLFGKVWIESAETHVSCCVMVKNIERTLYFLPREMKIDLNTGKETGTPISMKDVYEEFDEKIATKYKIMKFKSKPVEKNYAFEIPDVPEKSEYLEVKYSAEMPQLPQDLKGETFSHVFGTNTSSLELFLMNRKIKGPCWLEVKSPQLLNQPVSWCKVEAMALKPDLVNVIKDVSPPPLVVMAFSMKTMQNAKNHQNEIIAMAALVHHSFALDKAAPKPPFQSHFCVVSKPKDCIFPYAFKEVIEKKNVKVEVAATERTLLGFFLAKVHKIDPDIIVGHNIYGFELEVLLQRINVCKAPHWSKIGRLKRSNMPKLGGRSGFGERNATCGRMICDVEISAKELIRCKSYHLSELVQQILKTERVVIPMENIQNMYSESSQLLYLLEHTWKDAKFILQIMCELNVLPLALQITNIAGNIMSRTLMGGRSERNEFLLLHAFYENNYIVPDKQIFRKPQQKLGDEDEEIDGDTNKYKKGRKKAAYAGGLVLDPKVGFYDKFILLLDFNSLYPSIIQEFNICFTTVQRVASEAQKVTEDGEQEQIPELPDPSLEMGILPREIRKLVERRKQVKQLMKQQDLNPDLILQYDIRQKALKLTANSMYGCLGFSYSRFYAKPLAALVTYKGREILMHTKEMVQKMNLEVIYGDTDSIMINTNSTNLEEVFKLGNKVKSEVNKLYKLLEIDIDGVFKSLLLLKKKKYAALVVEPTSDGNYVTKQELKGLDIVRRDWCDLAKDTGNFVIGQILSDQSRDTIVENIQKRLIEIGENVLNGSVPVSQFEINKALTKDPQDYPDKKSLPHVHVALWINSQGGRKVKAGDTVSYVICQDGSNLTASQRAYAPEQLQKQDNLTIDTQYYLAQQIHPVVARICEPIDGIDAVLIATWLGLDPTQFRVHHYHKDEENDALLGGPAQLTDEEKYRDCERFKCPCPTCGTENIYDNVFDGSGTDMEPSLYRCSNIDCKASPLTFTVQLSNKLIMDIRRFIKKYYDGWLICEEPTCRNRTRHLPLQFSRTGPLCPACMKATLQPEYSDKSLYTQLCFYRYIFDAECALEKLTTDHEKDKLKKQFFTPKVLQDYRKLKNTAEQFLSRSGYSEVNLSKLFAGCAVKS
In words: Inhibition of human DNA polymerase alpha.

The nature of experiment [3]: Inhibition of HCV RNA dependent RNA polymerase. The arrangement: species or system Hepacivirus hominis.
Another experiment has as its target DNA polymerase beta (Homo sapiens, UniProt P06746). In words: Inhibition of human DNA polymerase beta.
For a further experiment, the system named is Dengue virus. In words: Irreversible inhibition of Dengue virus recombinant […] RNA dependent RNA polymerase under ultraviolet light irradiation.

On to `O=S(=O)(Nc1ccccc1)c1cccc(-c2cnn(Cc3ccccc3)c2)c1`, for which the half-maximal inhibitory concentration (IC50) in experiment [1] was more than 20 µM.

`O=C(O)c1ccc(F)cc1NS(=O)(=O)c1cccc(-c2cnn(Cc3ccc4ccccc4c3)c2)c1`: the concentration for half-maximal inhibition (IC50) in experiment [1] was 0.26 µM; in experiment [2], more than 20 µM; in experiment [3] it was more than 20 µM; on DNA polymerase beta, more than 20 µM. Take `O=C(O)c1ccc(Cl)cc1NS(=O)(=O)c1cccc(-c2cnn(Cc3ccccc3)c2)c1`: the concentration for half-maximal inhibition (IC50) in experiment [1] is 0.77 µM. The same measure, in the same setting: in the case of `COC(=O)c1ccccc1NS(=O)(=O)c1cccc(-c2cnn(Cc3ccccc3)c2)c1` it was more than 20 µM; in that of `O=C(O)c1cc(Cl)ccc1NS(=O)(=O)c1cccc(-c2cnn(Cc3ccccc3)c2)c1`, 2.56 µM.

Turning to `O=C(O)c1ccc(NS(=O)(=O)c2cccc(-c3cnn(Cc4ccccc4)c3)c2)cc1`, the half-inhibitory concentration (IC50) in experiment [1] was more than 20 µM.

For `O=C(Nc1cccc(Cn2cc(-c3cccc(S(=O)(=O)Nc4ccccc4C(=O)O)c3)cn2)c1)c1ccc(C(=O)c2ccccc2)cc1`, the half-maximal inhibitory concentration (IC50) in experiment [1] amounted to 1.5 µM. Further, in the experiment with Dengue virus, the outcome was Active. As for `COc1ccc(C(=O)O)c(NS(=O)(=O)c2cccc(-c3cnn(Cc4ccccc4)c3)c2)c1`, the IC50 in experiment [1] was 9.99 µM. For `O=C(O)c1cccc(Cl)c1NS(=O)(=O)c1cccc(-c2cnn(Cc3ccccc3)c2)c1`, the IC50 in experiment [1] amounted to 18 µM. Consider `O=C(O)c1cccc(NS(=O)(=O)c2cccc(-c3cnn(Cc4ccccc4)c3)c2)c1`, for which, in experiment [1], the IC50 was more than 20 µM. Consider `CC(C)Cn1cc(-c2cccc(S(=O)(=O)Nc3ccccc3C(=O)O)c2)cn1`, for which the IC50 in experiment [1] was more than 20 µM. On the same count and under the same terms, in the case of `COc1cc(NS(=O)(=O)c2cccc(-c3cnn(Cc4ccccc4)c3)c2)c(C(=O)O)cc1OC` it was more than 20 µM. Same read-out and setting: in the case of `O=C(O)c1ccccc1NS(=O)(=O)c1cccc(-c2cnn(Cc3ccc4ccccc4c3)c2)c1` it was 0.37 µM; in that of `O=C(O)c1ccccc1NS(=O)(=O)c1cccc(-c2cn[nH]c2)c1`, more than 20 µM. Take `O=C(O)c1ccc(F)cc1NS(=O)(=O)c1cccc(-c2cnn(Cc3ccccc3)c2)c1`: the concentration for half-maximal inhibition (IC50) in experiment [1] was 0.37 µM; in experiment [2], more than 20 µM; in experiment [3] it was more than 20 µM; on DNA polymerase beta, more than 20 µM. For the molecule `O=C(O)c1c(Cl)cccc1NS(=O)(=O)c1cccc(-c2cnn(Cc3ccccc3)c2)c1`, in experiment [1], the IC50 is more than 20 µM. Still for that read-out and setting: in the case of `O=C(O)c1ccccc1NS(=O)(=O)c1cccc(-c2cnn(CCN3CCOCC3)c2)c1` it was more than 20 µM; in that of `CC1=NN(c2cccc(S(=O)(=O)Nc3ccccc3C(=O)O)c2)C(=O)C1`, 7.2 µM. Consider `O=C(O)c1ccccc1NS(=O)(=O)c1cccc(-c2cnn(Cc3ccccc3)c2)c1`, for which the IC50 in experiment [1] was 0.7 µM; in experiment [2] it was more than 20 µM; in experiment [3] it was more than 20 µM; against DNA polymerase beta it was more than 20 µM.

Turning to `Cn1cc(-c2cccc(S(=O)(=O)Nc3ccccc3C(=O)O)c2)cn1`, in experiment [1], the IC50 was more than 20 µM. For `NC(=O)c1ccccc1NS(=O)(=O)c1cccc(-c2cnn(Cc3ccccc3)c2)c1`, the IC50 in experiment [1] is more than 20 µM. On the same count and under the same terms, for `CC(C)CCn1cc(-c2cccc(S(=O)(=O)Nc3ccccc3C(=O)O)c2)cn1` the value was 6.77 µM.
